Measurements taken from ChEMBL document CHEMBL4425163, “Structure elucidation of anti-methicillin resistant Staphylococcus aureus (MRSA) flavonoids from balsam poplar buds” (Bioorg Med Chem, 2016).
Values after ≈ are worked out from the molar mass of the structure shown.

Key:
[1] = tested on: Staphylococcus aureus; assay: Antibacterial activity against methicillin resistant Staphylococcus aureus clinical isolate 7 incubated […] by microdilution resazurin assay; type: functional; conditions: Staphylococcus aureus, isolate 7; read-out: MIC
[2] = Cytotoxicity against human WS1 cells by resazurin reduction assay; type: cell-based; conditions: Homo sapiens, WS1
How it was run: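 WS1 human fibroblast line; resazurin reduction test, slightly modified from an earlier method. Etoposide served as positive control.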

[3] = tested on: Staphylococcus aureus; assay: Antibacterial activity against methicillin resistant Staphylococcus aureus clinical isolate 4 incubated for 7 to 14 days by microdilution resazurin assay
[4] = tested on: Staphylococcus aureus; assay: Antibacterial activity against methicillin resistant Staphylococcus aureus clinical isolate 1 incubated […] by microdilution resazurin assay; type: functional; conditions: Staphylococcus aureus, isolate 1; read-out: MIC
[5] = tested on: Staphylococcus aureus; assay: Antibacterial activity against methicillin resistant Staphylococcus aureus clinical isolate 6 incubated […] by microdilution resazurin assay; type: functional; conditions: Staphylococcus aureus, isolate 6; read-out: MIC
[6] = tested on: Staphylococcus aureus; assay: Antibacterial activity against methicillin resistant Staphylococcus aureus clinical isolate 8 incubated […] by microdilution resazurin assay; type: functional; conditions: Staphylococcus aureus, isolate 8; read-out: MIC
[7] = tested on: Staphylococcus aureus; assay: Antibacterial activity against methicillin resistant Staphylococcus aureus clinical isolate 5 incubated […] by microdilution resazurin assay; type: functional; conditions: Staphylococcus aureus, isolate 5; read-out: MIC
[8] = tested on: Staphylococcus aureus; assay: Antibacterial activity against methicillin resistant Staphylococcus aureus clinical isolate 3 incubated for 7 to 14 days by microdilution resazurin assay
[9] = tested on: Staphylococcus aureus; assay: Antibacterial activity against methicillin resistant Staphylococcus aureus clinical isolate 9 incubated […] by microdilution resazurin assay; type: functional; conditions: Staphylococcus aureus, isolate 9; read-out: MIC
[10] = tested on: Staphylococcus aureus; assay: Antibacterial activity against methicillin resistant Staphylococcus aureus clinical isolate 10 incubated […] by microdilution resazurin assay; type: functional; conditions: Staphylococcus aureus, isolate 10; read-out: MIC
[11] = tested on: Staphylococcus aureus; assay: Antibacterial activity against Staphylococcus aureus ATCC 25923 incubated […] by microdilution resazurin assay; type: functional; conditions: Staphylococcus aureus, ATCC 25923; read-out: MIC
[12] = tested on: Staphylococcus aureus; assay: Antibacterial activity against methicillin resistant Staphylococcus aureus clinical isolate 2 incubated […] by microdilution resazurin assay; type: functional; conditions: Staphylococcus aureus, isolate 2; read-out: MIC

Row | SMILES | MIC [1] | IC50 [2] | MIC [3] | MIC [4] | MIC [5] | MIC [6] | MIC [7] | MIC [8] | MIC [9] | MIC [10] | MIC [11] | MIC [12]
1 | COc1ccc(CCC(=O)c2c(O)cc(O)c(C(c3ccc(O)cc3)C(C/C=C/c3ccc(O)cc3)COC(=O)/C=C/c3ccccc3)c2O)cc1 (racemic) | > 50 µM | > 10 µM | > 50 µM | > 50 µM | > 50 µM | > 50 µM | > 50 µM | > 50 µM | > 50 µM | > 50 µM | 25 µM (≈ 17.5 µg/mL) | > 50 µM
2 | O=C(CCc1ccccc1)c1c(O)cc(O)c(C/C=C/c2ccc(O)cc2)c1O | 6 µM (≈ 2.34 µg/mL) | > 10 µM | 6 µM (≈ 2.34 µg/mL) | 6 µM (≈ 2.34 µg/mL) | 50 µM (≈ 19.5 µg/mL) | 3 µM (≈ 1.17 µg/mL) | 3 µM (≈ 1.17 µg/mL) | 6 µM (≈ 2.34 µg/mL) | 3 µM (≈ 1.17 µg/mL) | 6 µM (≈ 2.34 µg/mL) | 6 µM (≈ 2.34 µg/mL) | 6 µM (≈ 2.34 µg/mL)
